Measurements from ChEMBL document CHEMBL1131948, “Design, synthesis, and evaluation of azapeptides as substrates and inhibitors for human rhinovirus 3C protease” (Bioorg Med Chem Lett, 1999).
Calls of active or inactive are those of the source. The rule behind the calls is not given here. Where a SMILES comes first, the peptide text is derived from it. The star is where a group is joined. Boc = CC(C)(C)OC(=O)*; X1 = c1ccc(O*)cc1

Key:
[1] = molecular target: T1, Human rhinovirus A protease (Human rhinovirus sp.) (UniProt Q4U254); test: Inhibitory activity against human rhinovirus 3C protease at a concentration of 150 uM (HRV-14 3Cpro)
T1 sequence (whole entry): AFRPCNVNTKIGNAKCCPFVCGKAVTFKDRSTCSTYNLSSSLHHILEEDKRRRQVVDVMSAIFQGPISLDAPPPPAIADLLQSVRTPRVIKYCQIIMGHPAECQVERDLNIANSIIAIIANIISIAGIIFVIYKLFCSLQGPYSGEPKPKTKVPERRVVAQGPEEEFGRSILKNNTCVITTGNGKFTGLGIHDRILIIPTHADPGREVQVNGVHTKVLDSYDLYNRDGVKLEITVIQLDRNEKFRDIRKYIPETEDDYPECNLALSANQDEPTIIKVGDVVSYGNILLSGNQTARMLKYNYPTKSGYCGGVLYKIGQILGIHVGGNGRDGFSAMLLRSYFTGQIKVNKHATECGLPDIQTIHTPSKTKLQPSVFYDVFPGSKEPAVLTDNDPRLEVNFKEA
Summary of the method: (§1)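 HRV-14 3C protease (0.75-3.3 µM) was preincubated with compound in 25 mM HEPES, 150 mM NaCl, 1 mM EDTA, pH 7.5, at 28-30 °C. Aliquots were taken periodically and diluted 13-fold into buffer containing 250 µM EALFQ-pNA, and absorbance was read at 405 nm. Activity is expressed relative to a no-inhibitor control, with the earliest point taken about 10-15 s after mixing.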

[2] = molecular target: T1, Human rhinovirus A protease (Human rhinovirus sp.); test: Inhibitory activity against human rhinovirus 3C protease (HRV-14 3Cpro); Inactive; summary of the method: as §1
[3] = molecular target: T1, Human rhinovirus A protease (Human rhinovirus sp.); test: Inhibitory activity against human rhinovirus 3C protease (HRV-14 3Cpro) at a concentration of 100 uM after 45 min of incubation; design: scale not given: the % may be the effect or the level left; summary of the method: as §1
[4] = molecular target: T1, Human rhinovirus A protease (Human rhinovirus sp.); test: Inhibitory activity against human rhinovirus 3C protease (HRV-14 3Cpro) at a concentration of 50 uM after 15 min of incubation; design: scale not given: the % may be the effect or the level left; summary of the method: as §1
[5] = molecular target: T1, Human rhinovirus A protease (Human rhinovirus sp.); test: Inhibitory activity against human rhinovirus 3C protease (HRV-14 3Cpro) at a concentration of 150 uM after 30 min of incubation; design: scale not given: the % may be the effect or the level left; summary of the method: as §1
[6] = molecular target: T1, Human rhinovirus A protease (Human rhinovirus sp.); test: Inhibitory activity against human rhinovirus 3C protease (HRV-14 3Cpro) at a concentration of 150 uM; design: scale not given: the % may be the effect or the level left; summary of the method: as §1
[7] = molecular target: T1, Human rhinovirus A protease (Human rhinovirus sp.); test: Inhibitory activity against human rhinovirus 3C protease (HRV-14 3Cpro) at a concentration of 50 uM after 30 min of incubation; design: scale not given: the % may be the effect or the level left; summary of the method: as §1
[8] = molecular target: T1, Human rhinovirus A protease (Human rhinovirus sp.); test: Inhibitory activity against human rhinovirus 3C protease (HRV-14 3Cpro) at a concentration of 150 uM after 15 min of incubation; design: scale not given: the % may be the effect or the level left; summary of the method: as §1
[9] = molecular target: T1, Human rhinovirus A protease (Human rhinovirus sp.); test: Inhibitory activity against human rhinovirus 3C protease (HRV-14 3Cpro) at a concentration of 50 uM after 45 min of incubation; design: scale not given: the % may be the effect or the level left; summary of the method: as §1
[10] = molecular target: T1, Human rhinovirus A protease (Human rhinovirus sp.); test: Inhibitory activity against human rhinovirus 3C protease (HRV-14 3Cpro) at a concentration of 100 uM after 15 min of incubation; design: scale not given: the % may be the effect or the level left; summary of the method: as §1
[11] = molecular target: T1, Human rhinovirus A protease (Human rhinovirus sp.); test: Inhibitory activity against human rhinovirus 3C protease (HRV-14 3Cpro) at a concentration of 100 uM; design: scale not given: the % may be the effect or the level left; summary of the method: as §1
[12] = molecular target: T1, Human rhinovirus A protease (Human rhinovirus sp.); test: Inhibitory activity against human rhinovirus 3C protease (HRV-14 3Cpro) at a concentration of 150 uM after 110 min of incubation; design: scale not given: the % may be the effect or the level left; summary of the method: as §1
[13] = molecular target: T1, Human rhinovirus A protease (Human rhinovirus sp.); test: Inhibitory activity against human rhinovirus 3C protease (HRV-14 3Cpro) at a concentration of 150 uM after 75 min of incubation; design: scale not given: the % may be the effect or the level left; summary of the method: as §1
[14] = molecular target: T1, Human rhinovirus A protease (Human rhinovirus sp.); test: Inhibitory activity against human rhinovirus 3C protease (HRV-14 3Cpro) at a concentration of 50 uM; design: scale not given: the % may be the effect or the level left; summary of the method: as §1
[15] = molecular target: T1, Human rhinovirus A protease (Human rhinovirus sp.); test: Inhibitory activity against human rhinovirus 3C protease (HRV-14 3Cpro) at a concentration of 150 uM after 90 min of incubation; design: scale not given: the % may be the effect or the level left; summary of the method: as §1
[16] = molecular target: T1, Human rhinovirus A protease (Human rhinovirus sp.); test: Inhibitory activity against human rhinovirus 3C protease (HRV-14 3Cpro) at a concentration of 100 uM after 75 min of incubation; design: scale not given: the % may be the effect or the level left; summary of the method: as §1
[17] = molecular target: T1, Human rhinovirus A protease (Human rhinovirus sp.); test: Inhibitory activity against human rhinovirus 3C protease (HRV-14 3Cpro) at a concentration of 100 uM after 60 min of incubation; design: scale not given: the % may be the effect or the level left; summary of the method: as §1
[18] = molecular target: T1, Human rhinovirus A protease (Human rhinovirus sp.); test: Inhibitory activity against human rhinovirus 3C protease (HRV-14 3Cpro) at a concentration of 100 uM after 110 min of incubation; design: scale not given: the % may be the effect or the level left; summary of the method: as §1
[19] = molecular target: T1, Human rhinovirus A protease (Human rhinovirus sp.); test: Inhibitory activity against human rhinovirus 3C protease (HRV-14 3Cpro) at a concentration of 100 uM after 30 min of incubation; design: scale not given: the % may be the effect or the level left; summary of the method: as §1
[20] = molecular target: T1, Human rhinovirus A protease (Human rhinovirus sp.); test: Inhibitory activity against human rhinovirus 3C protease (HRV-14 3Cpro) at a concentration of 150 uM after 60 min of incubation; design: scale not given: the % may be the effect or the level left; summary of the method: as §1

## CC(C)C[C@H](NC(=O)[C@@H](NC(=O)OC(C)(C)C)C(C)C)C(=O)N[C@@H](Cc1ccccc1)C(=O)NCC(=O)Oc1ccccc1 (Boc-VLFG-X1)
[1]
  k: 0.009 min⁻¹

## CC(C)C[C@H](NC(=O)[C@@H](NC(=O)OC(C)(C)C)C(C)C)C(=O)N[C@@H](Cc1ccccc1)C(=O)NN(CCC(N)=O)C(=O)OCC(Cl)(Cl)Cl
[2]
  Activity: inactive

## CC(C)(C)OC(=O)N[C@@H](Cc1ccccc1)C(=O)NN(CCC(N)=O)C(=O)Oc1ccccc1
[2]
  Activity: inactive

## CC(C)C[C@H](NC(=O)[C@@H](NC(=O)OC(C)(C)C)C(C)C)C(=O)N[C@@H](Cc1ccccc1)C(=O)NN(CCC(N)=O)C(=O)OCc1ccccc1
[2]
  Activity: inactive

## CC(C)C[C@H](NC(=O)[C@@H](NC(=O)OC(C)(C)C)C(C)C)C(=O)N[C@@H](Cc1ccccc1)C(=O)NN(CCC(N)=O)C(=O)Oc1ccccc1
[3]
  Activity: 62%
[4]
  Activity: 40%
[5]
  Activity: 13%
[6]
  Activity: 5%
[7]
  Activity: 75%
[8]
  Activity: 10%
[9]
  Activity: 85%
[10]
  Activity: 18%
[11]
  Activity: 18%
[12]
  Activity: 85%
[13]
  Activity: 45%
[14]
  Activity: 23%
[15]
  Activity: 70%
[16]
  Activity: 95%
[17]
  Activity: 90%
[18]
  Activity: 95%
[19]
  Activity: 28%
[20]
  Activity: 20%
